Assay results: ChEMBL document CHEMBL1165965, “Synthesis and structure-activity relationships of 1,2,3,4-tetrahydropyrido[2,3-b]pyrazines as potent and selective inhibitors of the anaplastic lymphoma kinase” (Bioorg Med Chem, 2010)

What was measured:
[1] = system: Proto-oncogene tyrosine-protein kinase receptor Ret (Homo sapiens), P07949 [V804M]; test: Inhibition of RET V804M mutant at 1 uM
[2] = biological target: Mitogen-activated protein kinase kinase kinase kinase 4 (Homo sapiens) (UniProt O95819); test: Inhibition of MAP4K4 at 1 uM
Summary of the method: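 Single-concentration screen on the Ambit KINOMEscan platform, run against a panel of 250–400 kinases. Per-kinase inhibition was also summarized as S(90), the fraction of kinases inhibited by more than 90%.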

[3] = biological target: Tyrosine-protein kinase Blk (Homo sapiens) (UniProt P51451); test: Inhibition of BLK at 1 uM
Chain of Tyrosine-protein kinase Blk (Homo sapiens) (P51451 2-505 limits assumed): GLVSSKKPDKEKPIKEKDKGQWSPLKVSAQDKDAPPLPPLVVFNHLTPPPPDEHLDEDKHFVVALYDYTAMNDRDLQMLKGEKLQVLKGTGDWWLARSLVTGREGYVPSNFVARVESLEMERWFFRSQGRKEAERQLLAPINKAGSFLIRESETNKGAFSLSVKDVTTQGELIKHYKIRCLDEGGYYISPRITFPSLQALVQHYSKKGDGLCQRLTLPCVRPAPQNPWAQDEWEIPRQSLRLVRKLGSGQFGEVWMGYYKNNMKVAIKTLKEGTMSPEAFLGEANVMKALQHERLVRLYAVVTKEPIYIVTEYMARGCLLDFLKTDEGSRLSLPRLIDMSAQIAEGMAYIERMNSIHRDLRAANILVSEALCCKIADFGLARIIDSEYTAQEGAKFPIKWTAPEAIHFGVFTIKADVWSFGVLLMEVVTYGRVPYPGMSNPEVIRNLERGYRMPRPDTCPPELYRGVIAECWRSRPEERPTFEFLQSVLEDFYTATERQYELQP
Summary of the method: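 Ambit KINOMEscan screen at a single concentration across a 250–400 kinase panel, recorded as percent inhibition. Selectivity was expressed as S(90), the fraction of kinases inhibited >90%.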

[4] = system: Epidermal growth factor receptor (Homo sapiens), P00533 [G719C]; test: Inhibition of EGFR G719C mutant at 1 uM; assay type: protein assay
Chain of Epidermal growth factor receptor (Homo sapiens), P00533 [G719C] (P00533 whole entry G719C): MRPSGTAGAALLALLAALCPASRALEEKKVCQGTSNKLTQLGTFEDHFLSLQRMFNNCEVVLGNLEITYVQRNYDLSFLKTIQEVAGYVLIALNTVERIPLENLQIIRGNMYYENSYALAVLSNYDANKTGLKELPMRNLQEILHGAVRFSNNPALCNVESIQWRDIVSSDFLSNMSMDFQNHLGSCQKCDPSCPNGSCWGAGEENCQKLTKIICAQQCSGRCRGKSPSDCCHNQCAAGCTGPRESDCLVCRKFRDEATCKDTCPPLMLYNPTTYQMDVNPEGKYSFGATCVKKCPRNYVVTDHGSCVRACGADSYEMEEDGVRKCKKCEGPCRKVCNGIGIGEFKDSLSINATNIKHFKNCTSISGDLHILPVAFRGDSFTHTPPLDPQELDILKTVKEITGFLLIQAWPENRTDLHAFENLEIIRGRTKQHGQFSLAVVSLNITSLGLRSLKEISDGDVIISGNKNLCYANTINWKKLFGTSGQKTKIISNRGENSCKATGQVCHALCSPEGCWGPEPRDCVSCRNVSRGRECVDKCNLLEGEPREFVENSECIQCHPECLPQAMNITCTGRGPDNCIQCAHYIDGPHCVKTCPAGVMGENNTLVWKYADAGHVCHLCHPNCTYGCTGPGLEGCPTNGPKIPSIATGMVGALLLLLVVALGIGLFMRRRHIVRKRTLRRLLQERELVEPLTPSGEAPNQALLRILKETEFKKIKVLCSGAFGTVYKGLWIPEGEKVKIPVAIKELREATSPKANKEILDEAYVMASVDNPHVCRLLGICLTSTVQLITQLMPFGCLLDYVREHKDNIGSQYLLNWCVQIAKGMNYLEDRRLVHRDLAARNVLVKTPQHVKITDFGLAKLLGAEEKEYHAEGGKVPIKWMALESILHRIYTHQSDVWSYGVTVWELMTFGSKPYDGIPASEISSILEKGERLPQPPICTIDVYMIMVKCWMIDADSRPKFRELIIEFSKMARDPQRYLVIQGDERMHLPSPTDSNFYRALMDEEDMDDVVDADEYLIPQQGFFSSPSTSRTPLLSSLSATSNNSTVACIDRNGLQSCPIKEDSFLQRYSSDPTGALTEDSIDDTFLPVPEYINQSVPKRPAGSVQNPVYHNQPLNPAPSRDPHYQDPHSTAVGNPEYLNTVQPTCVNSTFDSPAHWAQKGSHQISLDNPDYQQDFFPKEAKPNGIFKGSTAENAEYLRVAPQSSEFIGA
Summary of the method: (§1)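 Single-concentration screen using Ambit Bioscience KINOMEscan technology across a panel of 250–400 kinases. Per-kinase inhibition from this screen was summarized as S(90), the fraction of kinases inhibited by more than 90%.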

[5] = system: Proto-oncogene tyrosine-protein kinase receptor Ret (Homo sapiens), P07949 [M918T]; test: Inhibition of RET M918T mutant at 1 uM
Chain of Proto-oncogene tyrosine-protein kinase receptor Ret (Homo sapiens), P07949 [M918T] (P07949 whole entry M918T): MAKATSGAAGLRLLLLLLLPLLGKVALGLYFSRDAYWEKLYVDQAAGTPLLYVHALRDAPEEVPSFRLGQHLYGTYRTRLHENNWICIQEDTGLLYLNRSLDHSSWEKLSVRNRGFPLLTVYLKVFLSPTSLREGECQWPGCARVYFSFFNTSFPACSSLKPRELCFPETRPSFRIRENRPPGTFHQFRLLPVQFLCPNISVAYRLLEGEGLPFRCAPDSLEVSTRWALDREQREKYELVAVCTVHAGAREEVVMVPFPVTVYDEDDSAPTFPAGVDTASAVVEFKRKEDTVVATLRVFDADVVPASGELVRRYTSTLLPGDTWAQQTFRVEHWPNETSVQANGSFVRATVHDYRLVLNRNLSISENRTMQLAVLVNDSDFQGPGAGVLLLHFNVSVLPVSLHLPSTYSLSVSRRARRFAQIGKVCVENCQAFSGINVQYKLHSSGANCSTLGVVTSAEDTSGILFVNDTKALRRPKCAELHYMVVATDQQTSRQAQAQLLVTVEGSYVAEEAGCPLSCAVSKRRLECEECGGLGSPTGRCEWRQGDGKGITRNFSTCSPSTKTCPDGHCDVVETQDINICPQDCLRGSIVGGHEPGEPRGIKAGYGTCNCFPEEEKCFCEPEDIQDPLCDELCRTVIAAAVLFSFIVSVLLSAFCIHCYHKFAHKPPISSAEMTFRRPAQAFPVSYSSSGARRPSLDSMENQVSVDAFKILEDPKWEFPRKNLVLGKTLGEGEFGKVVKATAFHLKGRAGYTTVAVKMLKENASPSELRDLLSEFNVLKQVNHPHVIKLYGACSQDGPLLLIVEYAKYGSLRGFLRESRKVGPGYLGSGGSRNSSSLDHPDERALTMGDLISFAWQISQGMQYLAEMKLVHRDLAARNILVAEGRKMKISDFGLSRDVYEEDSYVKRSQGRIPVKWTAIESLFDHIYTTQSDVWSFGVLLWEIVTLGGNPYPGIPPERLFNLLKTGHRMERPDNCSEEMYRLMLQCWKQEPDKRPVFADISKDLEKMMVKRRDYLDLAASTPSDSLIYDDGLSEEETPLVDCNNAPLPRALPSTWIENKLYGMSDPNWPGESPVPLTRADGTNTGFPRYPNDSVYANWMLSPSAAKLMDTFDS

[6] = biological target: T1, Serine/threonine-protein kinase ULK1 (Homo sapiens) (UniProt O75385); test: Inhibition of ULK1 at 1 uM
T1 sequence (whole entry): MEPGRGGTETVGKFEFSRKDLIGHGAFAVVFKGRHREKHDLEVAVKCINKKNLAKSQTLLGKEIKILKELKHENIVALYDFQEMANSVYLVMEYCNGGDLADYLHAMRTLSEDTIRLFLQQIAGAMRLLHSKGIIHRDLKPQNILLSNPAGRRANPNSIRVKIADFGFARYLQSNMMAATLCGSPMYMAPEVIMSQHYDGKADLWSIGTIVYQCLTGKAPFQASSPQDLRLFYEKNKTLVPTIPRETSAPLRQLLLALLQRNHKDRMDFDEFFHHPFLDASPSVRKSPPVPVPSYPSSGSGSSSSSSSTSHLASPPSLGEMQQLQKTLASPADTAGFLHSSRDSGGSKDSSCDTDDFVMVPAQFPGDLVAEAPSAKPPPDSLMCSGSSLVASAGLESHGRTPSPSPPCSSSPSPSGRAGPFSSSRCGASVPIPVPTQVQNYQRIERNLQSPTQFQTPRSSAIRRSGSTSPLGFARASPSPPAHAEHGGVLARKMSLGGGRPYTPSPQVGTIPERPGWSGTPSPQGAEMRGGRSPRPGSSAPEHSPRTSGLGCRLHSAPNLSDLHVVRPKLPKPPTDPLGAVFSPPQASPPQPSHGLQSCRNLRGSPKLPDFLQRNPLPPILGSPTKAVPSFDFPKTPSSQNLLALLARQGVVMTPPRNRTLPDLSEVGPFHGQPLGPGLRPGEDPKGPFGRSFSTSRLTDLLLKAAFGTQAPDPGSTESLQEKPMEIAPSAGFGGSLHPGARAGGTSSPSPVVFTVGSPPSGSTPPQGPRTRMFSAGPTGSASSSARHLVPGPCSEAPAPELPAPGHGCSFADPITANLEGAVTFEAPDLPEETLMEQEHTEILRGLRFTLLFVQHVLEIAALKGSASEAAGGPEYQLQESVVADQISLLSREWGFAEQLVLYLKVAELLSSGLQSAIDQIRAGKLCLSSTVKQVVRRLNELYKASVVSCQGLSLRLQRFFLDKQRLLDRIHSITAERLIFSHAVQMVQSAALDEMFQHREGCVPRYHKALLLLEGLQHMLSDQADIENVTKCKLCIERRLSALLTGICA

[7] = biological target: Receptor tyrosine-protein kinase erbB-2 (Homo sapiens) (UniProt P04626); test: Inhibition of ERBB2 at 1 uM; summary of the method: as §1
[8] = biological target: Serine/threonine-protein kinase 25 (Homo sapiens) (UniProt O00506); test: Inhibition of YSK1 at 1 uM
Chain of Serine/threonine-protein kinase 25 (Homo sapiens) (O00506 whole entry, looked up, canonical isoform): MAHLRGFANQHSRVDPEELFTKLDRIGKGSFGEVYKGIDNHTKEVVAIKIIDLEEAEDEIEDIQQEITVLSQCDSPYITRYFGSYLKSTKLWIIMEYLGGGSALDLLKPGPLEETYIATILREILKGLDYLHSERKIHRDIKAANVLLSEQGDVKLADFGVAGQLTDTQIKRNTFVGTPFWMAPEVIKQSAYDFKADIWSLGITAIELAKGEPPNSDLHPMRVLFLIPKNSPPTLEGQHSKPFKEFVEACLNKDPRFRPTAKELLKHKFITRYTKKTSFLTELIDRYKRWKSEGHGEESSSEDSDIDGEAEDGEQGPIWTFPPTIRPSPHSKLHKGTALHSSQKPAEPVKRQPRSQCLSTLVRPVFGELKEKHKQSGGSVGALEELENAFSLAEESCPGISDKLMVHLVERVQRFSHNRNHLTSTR

[9] = biological target: Phosphatidylinositol 4,5-bisphosphate 3-kinase catalytic subunit alpha isoform (Homo sapiens) (UniProt P42336); test: Inhibition of PIK3CA at 1 uM
Chain of Phosphatidylinositol 4,5-bisphosphate 3-kinase catalytic subunit alpha isoform (Homo sapiens) (P42336 whole entry, canonical isoform): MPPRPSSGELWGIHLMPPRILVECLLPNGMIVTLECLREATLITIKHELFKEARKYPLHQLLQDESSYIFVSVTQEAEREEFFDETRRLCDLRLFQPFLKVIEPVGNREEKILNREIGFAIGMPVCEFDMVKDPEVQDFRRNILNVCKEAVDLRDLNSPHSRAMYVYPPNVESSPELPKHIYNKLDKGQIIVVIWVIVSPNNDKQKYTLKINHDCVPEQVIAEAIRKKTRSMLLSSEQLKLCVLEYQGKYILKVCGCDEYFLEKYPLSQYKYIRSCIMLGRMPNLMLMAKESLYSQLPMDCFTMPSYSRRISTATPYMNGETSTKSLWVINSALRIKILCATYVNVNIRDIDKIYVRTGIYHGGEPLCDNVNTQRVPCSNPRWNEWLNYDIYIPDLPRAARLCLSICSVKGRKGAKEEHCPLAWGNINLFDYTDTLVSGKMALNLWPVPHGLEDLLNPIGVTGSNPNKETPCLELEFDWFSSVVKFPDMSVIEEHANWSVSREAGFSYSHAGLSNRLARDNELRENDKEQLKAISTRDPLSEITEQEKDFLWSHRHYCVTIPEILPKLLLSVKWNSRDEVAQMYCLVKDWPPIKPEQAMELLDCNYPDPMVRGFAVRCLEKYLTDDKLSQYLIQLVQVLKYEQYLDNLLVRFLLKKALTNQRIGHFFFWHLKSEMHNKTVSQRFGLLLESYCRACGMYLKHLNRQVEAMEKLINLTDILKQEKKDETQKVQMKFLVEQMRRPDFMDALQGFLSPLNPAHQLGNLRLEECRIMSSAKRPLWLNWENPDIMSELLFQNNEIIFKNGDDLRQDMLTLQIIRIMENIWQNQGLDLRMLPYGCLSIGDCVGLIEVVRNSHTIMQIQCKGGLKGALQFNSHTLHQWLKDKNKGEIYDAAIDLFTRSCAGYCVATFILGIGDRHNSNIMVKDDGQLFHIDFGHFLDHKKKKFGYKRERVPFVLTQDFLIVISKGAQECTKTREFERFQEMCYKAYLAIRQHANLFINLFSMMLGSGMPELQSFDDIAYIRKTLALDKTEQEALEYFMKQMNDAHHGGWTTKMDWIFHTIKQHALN

[10] = biological target: T2, Serine/threonine-protein kinase TNNI3K (Homo sapiens) (UniProt Q59H18); test: Inhibition of TNNI3K at 1 uM
T2 sequence (whole entry): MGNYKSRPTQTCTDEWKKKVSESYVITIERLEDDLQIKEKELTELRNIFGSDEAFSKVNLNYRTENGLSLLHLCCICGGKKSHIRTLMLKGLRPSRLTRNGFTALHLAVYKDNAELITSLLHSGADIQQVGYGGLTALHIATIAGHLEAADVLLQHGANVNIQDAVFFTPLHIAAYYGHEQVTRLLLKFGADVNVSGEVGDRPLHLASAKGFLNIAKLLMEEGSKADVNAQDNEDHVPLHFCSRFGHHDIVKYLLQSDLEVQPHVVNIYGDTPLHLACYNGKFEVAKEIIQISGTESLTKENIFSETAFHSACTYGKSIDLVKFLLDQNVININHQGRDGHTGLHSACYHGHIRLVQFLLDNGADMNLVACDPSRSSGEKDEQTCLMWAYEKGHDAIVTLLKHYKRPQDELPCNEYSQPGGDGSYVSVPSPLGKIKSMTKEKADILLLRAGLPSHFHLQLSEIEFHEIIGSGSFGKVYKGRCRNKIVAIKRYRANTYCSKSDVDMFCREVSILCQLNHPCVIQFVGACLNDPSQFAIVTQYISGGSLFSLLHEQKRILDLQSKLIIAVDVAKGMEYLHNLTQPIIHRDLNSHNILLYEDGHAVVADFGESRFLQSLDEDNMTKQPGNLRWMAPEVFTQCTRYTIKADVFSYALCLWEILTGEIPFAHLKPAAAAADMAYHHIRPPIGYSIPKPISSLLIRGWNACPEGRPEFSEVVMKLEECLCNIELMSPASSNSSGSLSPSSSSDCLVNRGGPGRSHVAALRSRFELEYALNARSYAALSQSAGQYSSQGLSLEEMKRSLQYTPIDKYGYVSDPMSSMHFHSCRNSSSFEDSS

[11] = biological target: Citron Rho-interacting kinase (Homo sapiens) (UniProt O14578); test: Inhibition of CIT at 1 uM

Chain of Proto-oncogene tyrosine-protein kinase receptor Ret (Homo sapiens), P07949 [V804M] (P07949 whole entry V804M): as the sequence (P07949 whole entry M918T) above, with V804M, T918M counted along it

| Structure (SMILES) | inhibition [1] [%] | inhibition [2] [%] | inhibition [3] [%] | inhibition [4] [%] | inhibition [5] [%] | inhibition [6] [%] | inhibition [7] [%] | inhibition [8] [%] | inhibition [9] [%] | inhibition [10] [%] | inhibition [11] [%] |
| --- | --- | --- | --- | --- | --- | --- | --- | --- | --- | --- | --- |
| O=C(c1ccc(-c2cnc3c(c2)N(Cc2cc(Cl)ccc2C(F)(F)F)CCN3)cc1)N1CCC(N2CCCC2)CC1 |  | < 50 | < 50 | < 50 |  |  | < 50 |  | < 50 | < 50 |  |
| O=C(c1ccc(-c2cnc3c(c2)N(Cc2cc(Cl)ccc2C(F)(F)F)CCN3)cc1)N1CCCCC1 |  | < 50 | < 50 | < 50 |  |  | < 50 |  | < 50 | < 50 |  |
| CN1CCN(c2ccc(-c3cnc4c(c3)N(Cc3c(F)ccc(F)c3Cl)CCN4)cn2)CC1 | < 50 | 76 | < 50 | < 50 | < 50 | < 50 | < 50 | < 50 | < 50 | < 50 | < 50 |
| COC1CCN(C(=O)c2ccc(-c3cnc4c(c3)N(Cc3cc(Cl)ccc3C(F)(F)F)CCN4)cc2)CC1 |  | < 50 | < 50 | < 50 |  |  | < 50 |  | < 50 | < 50 |  |
| O=C(O)c1ccc(-c2cnc3c(c2)N(Cc2cc(Cl)ccc2C(F)(F)F)CCN3)cc1 |  | < 50 | < 50 | < 50 |  |  | < 50 |  | < 50 | < 50 |  |
| FC(F)(F)c1ccc(Cl)cc1CN1CCNc2ncc(-c3ccnc(N4CCNCC4)c3)cc21 | 76 | < 50 | < 50 | < 50 | 67 | < 50 | < 50 | < 50 | < 50 | < 50 | < 50 |

Results, then the molecule that gave them:

| inhibition [1] [%] | inhibition [2] [%] | inhibition [3] [%] | inhibition [4] [%] | inhibition [5] [%] | inhibition [6] [%] | inhibition [7] [%] | inhibition [8] [%] | inhibition [9] [%] | inhibition [10] [%] | inhibition [11] [%] | Structure (SMILES) |
| --- | --- | --- | --- | --- | --- | --- | --- | --- | --- | --- | --- |
| < 50 | < 50 | < 50 | < 50 | < 50 | < 50 | < 50 | < 50 | < 50 | < 50 | < 50 | CN1CCN(c2ccc(-c3cnc4c(c3)N(Cc3cc(F)ccc3F)CCN4)cn2)CC1 |
| < 50 | < 50 | < 50 | < 50 | < 50 | < 50 | < 50 | < 50 | < 50 | < 50 | < 50 | CC(=O)N1CCN(c2cc(-c3cnc4c(c3)N(Cc3cc(Cl)ccc3C(F)(F)F)CCN4)ccn2)CC1 |
| < 50 | < 50 | < 50 | < 50 | < 50 | < 50 | < 50 | < 50 | < 50 | < 50 | < 50 | CN1CCN(c2ccc(-c3cnc4c(c3)N(Cc3cc(Cl)ccc3C(F)(F)F)CCN4)cn2)CC1 |
| < 50 | < 50 | < 50 | < 50 | < 50 | < 50 | < 50 | < 50 | < 50 | < 50 | < 50 | CN1CCN(c2ccc(-c3cnc4c(c3)N(Cc3cc(Cl)ccc3Cl)CCN4)cn2)CC1 |
